According to ChEMBL document CHEMBL1629657, “In vitro antimicrobial activity of a new cephalosporin, ceftaroline, and determination of quality control ranges for MIC testing” (2009):
In brackets after ≈: the same amount, converted by molar mass.

Assays:
Assay type in all cases: functional
Morganella morganii = test: Antimicrobial activity against Morganella morganii by broth microdilution method
Summary of the method: (§1)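 Clinical isolates were tested by CLSI broth microdilution in unsupplemented cation-adjusted Mueller-Hinton broth. The read-out was the MIC, reported as MIC90 (μg/ml) per species or phenotypic group. Ceftriaxone, levofloxacin and imipenem were run in parallel as comparators.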

Haemophilus influenzae [1] = test: Antimicrobial activity against beta-lactamase-negative ampicillin resistant Haemophilus influenzae by broth microdilution method
Summary of the method: (§2)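 CLSI broth microdilution in Haemophilus test medium (cation-adjusted Mueller-Hinton base) against clinical H. influenzae isolates of the stated phenotype. Ceftaroline was compared with ceftriaxone, levofloxacin and imipenem. Activity was expressed as MICs (MIC90 in μg/ml).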

Streptococcus pneumoniae [2] = test: Antimicrobial activity against levofloxacin-resistant Streptococcus pneumoniae by broth microdilution method
Summary of the method: (§3)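 CLSI broth microdilution in cation-adjusted Mueller-Hinton broth with 3% lysed horse blood, against streptococcal clinical isolates of the stated phenotype. Ceftaroline was compared with ceftriaxone, levofloxacin and imipenem. Activity was expressed as MICs (MIC90 in μg/ml).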

Streptococcus pneumoniae [3] = test: Antimicrobial activity against penicillin-intermediate Streptococcus pneumoniae by broth microdilution method; summary of the method: as §3
Klebsiella aerogenes = test: Antimicrobial activity against ESBL-negative Enterobacter aerogenes by broth microdilution method; summary of the method: as §1
[4] = tested on: Stenotrophomonas maltophilia; test: Antimicrobial activity against Stenotrophomonas maltophilia by broth microdilution method; summary of the method: as §1
Enterococcus faecium = test: Antimicrobial activity against vancomycin-susceptible Enterococcus faecium by broth microdilution method; summary of the method: as §1
Staphylococcus aureus [5] = test: Antimicrobial activity against vancomycin-resistant Staphylococcus aureus by broth microdilution method
Summary of the method: (§4)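 Isolates of the stated resistance phenotype were tested by CLSI broth microdilution in unsupplemented cation-adjusted Mueller-Hinton broth. Ceftaroline was compared with ceftriaxone, levofloxacin and imipenem. Activity was expressed as MICs (MIC90 in μg/ml).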

Enterobacter cloacae = test: Antimicrobial activity against ESBL-negative Enterobacter cloacae by broth microdilution method; summary of the method: as §1
Providencia stuartii = test: Antimicrobial activity against Proteus stuartii by broth microdilution method; summary of the method: as §1
Proteus mirabilis = test: Antimicrobial activity against Proteus mirabilis by broth microdilution method; summary of the method: as §1
Streptococcus pyogenes = test: Antimicrobial activity against macrolide-susceptible Streptococcus pyogenes by broth microdilution method; summary of the method: as §3
Staphylococcus aureus [6] = test: Antimicrobial activity against vancomycin-intermediate Staphylococcus aureus by broth microdilution method; summary of the method: as §1
Streptococcus agalactiae = test: Antimicrobial activity against Streptococcus agalactiae by broth microdilution method
Summary of the method: (§5)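 Streptococcal isolates were tested by CLSI broth microdilution in cation-adjusted Mueller-Hinton broth supplemented with 3% lysed horse blood. The read-out was the MIC, with MIC90 (μg/ml) reported per group. Ceftriaxone, levofloxacin and imipenem served as comparators.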

Streptococcus viridans = test: Antimicrobial activity against Streptococcus viridans group clinical isolate by broth microdilution method; summary of the method: as §5
Escherichia coli = test: Antimicrobial activity against ESBL-positive Escherichia coli by broth microdilution method; summary of the method: as §1
Pseudomonas aeruginosa = test: Antimicrobial activity against Pseudomonas aeruginosa by broth microdilution method; summary of the method: as §1
Moraxella catarrhalis = test: Antimicrobial activity against Moraxella catarrhalis by broth microdilution method; summary of the method: as §1
Haemophilus influenzae [7] = test: Antimicrobial activity against beta-lactamase-negative Haemophilus influenzae by broth microdilution method; summary of the method: as §2
Staphylococcus aureus [8] = test: Antimicrobial activity against methicillin-resistant Staphylococcus aureus by broth microdilution method; summary of the method: as §4
Listeria monocytogenes = test: Antimicrobial activity against Listeria monocytogenes by broth microdilution method; summary of the method: as §1

C[C@@H](O)[C@H]1C(=O)N2C(C(=O)O)=C(SCCNC=N)C[C@H]12 [IMIPENEM ANHYDROUS]
MIC50 (Morganella morganii): 4 µg/mL (≈ 13.4 µM)
MIC90 (Morganella morganii): 4 µg/mL (≈ 13.4 µM)
MIC50 (Haemophilus influenzae [1]): 0.5 µg/mL (≈ 1.67 µM)
MIC90 (Haemophilus influenzae [1]): 1 µg/mL (≈ 3.34 µM)
MIC50 (Streptococcus pneumoniae [2]): 0.03 µg/mL (≈ 0.1 µM)
MIC90 (Streptococcus pneumoniae [2]): 0.25 µg/mL (≈ 0.835 µM)
MIC50 (Streptococcus pneumoniae [3]): 0.03 µg/mL (≈ 0.1 µM)
MIC90 (Streptococcus pneumoniae [3]): 0.06 µg/mL (≈ 0.2 µM)
MIC50 (Klebsiella aerogenes): 1 µg/mL (≈ 3.34 µM)
MIC90 (Klebsiella aerogenes): 1 µg/mL (≈ 3.34 µM)
MIC50 [4]: > 32 µg/mL
MIC90 [4]: > 32 µg/mL
MIC50 (Enterococcus faecium): 4 µg/mL (≈ 13.4 µM)
MIC90 (Enterococcus faecium): > 32 µg/mL
MIC (Staphylococcus aureus [5]): 1 µg/mL (≈ 3.34 µM)
MIC50 (Enterobacter cloacae): 0.25 µg/mL (≈ 0.835 µM)
MIC90 (Enterobacter cloacae): 0.5 µg/mL (≈ 1.67 µM)
MIC50 (Providencia stuartii): 2 µg/mL (≈ 6.68 µM)
MIC90 (Providencia stuartii): 4 µg/mL (≈ 13.4 µM)
MIC50 (Proteus mirabilis): 2 µg/mL (≈ 6.68 µM)
MIC90 (Proteus mirabilis): 4 µg/mL (≈ 13.4 µM)
MIC (Streptococcus pyogenes): 0.015 µg/mL (≈ 0.0501 µM)
MIC50 (Streptococcus pyogenes): 0.015 µg/mL (≈ 0.0501 µM)
MIC90 (Streptococcus pyogenes): 0.015 µg/mL (≈ 0.0501 µM)
MIC50 (Staphylococcus aureus [6]): 0.25 µg/mL (≈ 0.835 µM)
MIC90 (Staphylococcus aureus [6]): > 32 µg/mL
MIC (Streptococcus agalactiae): 0.015 µg/mL (≈ 0.0501 µM)
MIC50 (Streptococcus agalactiae): 0.015 µg/mL (≈ 0.0501 µM)
MIC90 (Streptococcus agalactiae): 0.015 µg/mL (≈ 0.0501 µM)
MIC (Streptococcus viridans): 0.015 µg/mL (≈ 0.0501 µM)
MIC50 (Streptococcus viridans): 0.015 µg/mL (≈ 0.0501 µM)
MIC90 (Streptococcus viridans): 0.12 µg/mL (≈ 0.401 µM)
MIC50 (Escherichia coli): 0.12 µg/mL (≈ 0.401 µM)
MIC90 (Escherichia coli): 0.25 µg/mL (≈ 0.835 µM)
MIC (Pseudomonas aeruginosa): 1 µg/mL (≈ 3.34 µM)
MIC50 (Pseudomonas aeruginosa): 1 µg/mL (≈ 3.34 µM)
MIC90 (Pseudomonas aeruginosa): 16 µg/mL (≈ 53.4 µM)
MIC50 (Moraxella catarrhalis): 0.06 µg/mL (≈ 0.2 µM)
MIC90 (Moraxella catarrhalis): 0.06 µg/mL (≈ 0.2 µM)
MIC50 (Haemophilus influenzae [7]): 0.5 µg/mL (≈ 1.67 µM)
MIC90 (Haemophilus influenzae [7]): 0.5 µg/mL (≈ 1.67 µM)
MIC50 (Staphylococcus aureus [8]): 0.25 µg/mL (≈ 0.835 µM)
MIC90 (Staphylococcus aureus [8]): 32 µg/mL (≈ 107 µM)
MIC50 (Listeria monocytogenes): 0.06 µg/mL (≈ 0.2 µM)
MIC90 (Listeria monocytogenes): 0.06 µg/mL (≈ 0.2 µM)
